ChEMBL document CHEMBL3352189 (J Med Chem, 2014)
The source made the active and inactive calls. No cut-off for these calls is given here.

Tests used:
[1] = Plasma concentration in C57BL/6 mouse at 5 mg/kg, ip administered as single dose measured after 120 mins by LC/MS analysis based RACE assay; format: ADME, organism-based; set-up: dose 5 mg/kg, route intraperitoneal
In short: (§1)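 Single intraperitoneal dose of 1, 5 or 10 mg/kg given to C57BL/6 mice, 3 mice per dose and time point, with a vehicle-control cohort. Plasma was sampled at 20 and 120 min post-dose and drug level measured by LC/MS. Each time point averaged two injections (<20% difference); values are means ± standard deviation in μM.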

[2] = molecular target: Substance-P receptor (Homo sapiens) (UniProt P25103); assay: Displacement of [3H]substance P from human NK1 receptor 2 at 10 uM
[3] = molecular target: B1 bradykinin receptor (Homo sapiens) (UniProt P46663); assay: Displacement of [3H](Des-Arg10)-Kallidin from human bradykinin B1 receptor at 10 uM
[4] = species on record: Rattus norvegicus; assay: Displacement of [3H]rolipram from rat Rolipram binding site at 10 uM
[5] = molecular target: Sodium-dependent serotonin transporter (Homo sapiens) (UniProt P31645); assay: Displacement of [3H]paroxetine from human SERT at 10 uM
[6] = molecular target: T1, Glutamate NMDA receptor (Rattus norvegicus) (UniProt P35439+Q00959+Q00960+Q00961+Q62645+Q8VHN2+Q9R1M7); assay: Displacement of [3H]MDL 105,519 from rat NMDA receptor glycine binding site binding site at 10 uM; format: protein-complex assay
[7] = tested on: Venezuelan equine encephalitis virus; assay: Antiviral activity against Venezuelan equine encephalitis virus V3526 infected in Vero 76 cells assessed as reduction in virus-induced cytopathic effect after 2 days by Celltiter-Glo reagent based assay; format: functional, organism-based; settings: V3526, Vero 76, 48 h
[8] = molecular target: Glucocorticoid receptor (Homo sapiens) (UniProt P04150); assay: Displacement of [3H]dexamethasone from human glucocorticoid receptor at 10 uM
Glucocorticoid receptor (Homo sapiens), sequence (P04150 whole entry): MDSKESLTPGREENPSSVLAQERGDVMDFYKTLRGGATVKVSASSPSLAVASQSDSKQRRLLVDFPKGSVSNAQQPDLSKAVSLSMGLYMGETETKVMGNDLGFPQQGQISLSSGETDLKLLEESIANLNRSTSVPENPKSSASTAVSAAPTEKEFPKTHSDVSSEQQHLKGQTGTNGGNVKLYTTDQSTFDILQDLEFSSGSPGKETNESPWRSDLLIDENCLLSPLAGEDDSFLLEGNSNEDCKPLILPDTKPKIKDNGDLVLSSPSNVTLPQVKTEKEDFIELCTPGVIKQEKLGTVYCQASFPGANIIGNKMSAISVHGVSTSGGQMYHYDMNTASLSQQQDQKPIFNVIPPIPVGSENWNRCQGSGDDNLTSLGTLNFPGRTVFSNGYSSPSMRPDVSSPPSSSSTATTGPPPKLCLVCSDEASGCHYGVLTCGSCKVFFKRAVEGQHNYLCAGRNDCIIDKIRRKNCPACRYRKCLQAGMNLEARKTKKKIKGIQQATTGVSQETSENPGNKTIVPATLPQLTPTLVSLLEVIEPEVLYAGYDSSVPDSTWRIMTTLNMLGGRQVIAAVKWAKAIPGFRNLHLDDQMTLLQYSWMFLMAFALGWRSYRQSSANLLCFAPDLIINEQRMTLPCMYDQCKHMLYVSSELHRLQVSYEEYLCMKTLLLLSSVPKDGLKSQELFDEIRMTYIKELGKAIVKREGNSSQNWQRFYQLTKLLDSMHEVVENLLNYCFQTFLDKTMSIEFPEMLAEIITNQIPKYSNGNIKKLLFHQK

[9] = molecular target: Adenosine receptor A3 (Homo sapiens) (UniProt P0DMS8); assay: Displacement of [125I]AB-MECA from human adenosine A3 receptor at 10 uM
Adenosine receptor A3 (Homo sapiens), sequence (P0DMS8 whole entry): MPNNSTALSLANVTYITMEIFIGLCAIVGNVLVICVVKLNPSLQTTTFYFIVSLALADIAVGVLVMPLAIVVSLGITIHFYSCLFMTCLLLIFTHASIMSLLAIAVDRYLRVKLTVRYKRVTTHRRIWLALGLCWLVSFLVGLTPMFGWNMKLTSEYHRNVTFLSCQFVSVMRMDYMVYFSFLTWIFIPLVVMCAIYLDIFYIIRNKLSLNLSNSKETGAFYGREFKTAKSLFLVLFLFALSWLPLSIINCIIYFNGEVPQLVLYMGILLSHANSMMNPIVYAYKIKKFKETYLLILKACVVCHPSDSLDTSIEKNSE

[10] = species on record: Rattus norvegicus; assay: Displacement of [3H]kainic acid from rat kainate receptor at 10 uM
[11] = molecular target: D(2) dopamine receptor (Homo sapiens) (UniProt P14416); assay: Displacement of [3H]spiperone from human dopamine D2S receptor at 10 uM
[12] = Plasma concentration in C57BL/6 mouse at 1 mg/kg, ip administered as single dose measured after 20 mins by LC/MS analysis based RACE assay; format: ADME, organism-based; set-up: dose 1 mg/kg, route intraperitoneal; in short: as §1
[13] = tested on: Venezuelan equine encephalitis virus; assay: Antiviral activity against Venezuelan equine encephalitis virus TC83 infected in Vero 76 cells assessed as reduction in virus-induced cytopathic effect after 2 days by Celltiter-Glo reagent based assay; format: functional, organism-based; settings: TC83, Vero 76, 48 h
[14] = tested on: Venezuelan equine encephalitis virus; assay: Antiviral activity against Venezuelan equine encephalitis virus TC83 infected in Vero 76 cells assessed as reduction in viral titer by crystal violet staining based microplaque assay relative to untreated control; format: functional, organism-based; settings: TC83, Vero 76
[15] = tested on: Cricetinae; assay: Displacement of [3H]glyburide from hamster KATP channel at 10 uM
[16] = Chemical stability in presence of 5x DTT assessed as parent compound remaining incubated for 8 hrs; format: physicochemical; settings: read-out: Stability
[17] = molecular target: B2 bradykinin receptor (Homo sapiens) (UniProt P30411); assay: Displacement of [3H]bradykinin from human bradykinin B2 receptor at 10 uM
[18] = molecular target: T1, Glutamate NMDA receptor (Rattus norvegicus); assay: Displacement of [3H]CGP-39653 from rat NMDA receptor agonist binding site binding site at 10 uM; format: protein-complex assay
[19] = tested on: Plasma; assay: Protein binding in mouse plasma at 1 uM; format: ADME, cell-free
[20] = species on record: Rattus norvegicus; assay: Displacement of [125I]omega-Conotoxin GVIA from rat N-type calcium channel at 10 uM
[21] = molecular target: Estrogen receptor (Homo sapiens) (UniProt P03372); assay: Displacement of [3H]estradiol from human ERalpha at 10 uM
[22] = molecular target: Kappa-type opioid receptor (Homo sapiens) (UniProt P41145); assay: Displacement of [3H]diprenorphine from human kappa opiate receptor at 10 uM
Kappa-type opioid receptor (Homo sapiens), sequence (P41145 whole entry): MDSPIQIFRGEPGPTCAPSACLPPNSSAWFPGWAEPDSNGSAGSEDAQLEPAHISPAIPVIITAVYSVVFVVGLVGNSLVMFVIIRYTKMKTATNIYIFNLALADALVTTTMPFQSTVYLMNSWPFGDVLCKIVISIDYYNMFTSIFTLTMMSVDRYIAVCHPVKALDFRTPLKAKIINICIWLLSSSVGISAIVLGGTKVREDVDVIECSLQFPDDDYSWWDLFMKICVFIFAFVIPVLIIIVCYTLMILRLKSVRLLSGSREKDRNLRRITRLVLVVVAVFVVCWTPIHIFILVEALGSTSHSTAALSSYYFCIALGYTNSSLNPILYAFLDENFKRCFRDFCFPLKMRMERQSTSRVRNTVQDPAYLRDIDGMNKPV

[23] = molecular target: 5-hydroxytryptamine receptor 1A (Homo sapiens) (UniProt P08908); assay: Displacement of [3H]8-OH-DPAT from human 5HT1A receptor at 10 uM
5-hydroxytryptamine receptor 1A (Homo sapiens), sequence (P08908 whole entry): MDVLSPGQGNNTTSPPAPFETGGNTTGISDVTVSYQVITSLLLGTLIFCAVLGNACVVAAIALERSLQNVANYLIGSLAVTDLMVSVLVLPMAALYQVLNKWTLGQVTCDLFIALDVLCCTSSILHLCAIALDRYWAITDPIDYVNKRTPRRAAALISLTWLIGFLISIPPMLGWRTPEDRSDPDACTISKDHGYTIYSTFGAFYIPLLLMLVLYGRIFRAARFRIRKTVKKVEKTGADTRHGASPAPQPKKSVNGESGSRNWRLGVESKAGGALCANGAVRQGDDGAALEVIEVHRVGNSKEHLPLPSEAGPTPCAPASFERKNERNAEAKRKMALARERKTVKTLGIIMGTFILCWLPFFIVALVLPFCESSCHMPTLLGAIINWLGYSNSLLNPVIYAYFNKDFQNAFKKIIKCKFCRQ

[24] = tested on: Venezuelan equine encephalitis virus; assay: Antiviral activity against Venezuelan equine encephalitis virus TrD infected in Vero 76 cells assessed as reduction in viral titer at 0.5 uM by crystal violet staining based microplaque assay relative to untreated control; format: functional, organism-based
[25] = molecular target: Cannabinoid receptor 1 (Homo sapiens) (UniProt P21554); assay: Displacement of [3H]SR141716A from human CB1 receptor at 10 uM
Cannabinoid receptor 1 (Homo sapiens), sequence (P21554 whole entry): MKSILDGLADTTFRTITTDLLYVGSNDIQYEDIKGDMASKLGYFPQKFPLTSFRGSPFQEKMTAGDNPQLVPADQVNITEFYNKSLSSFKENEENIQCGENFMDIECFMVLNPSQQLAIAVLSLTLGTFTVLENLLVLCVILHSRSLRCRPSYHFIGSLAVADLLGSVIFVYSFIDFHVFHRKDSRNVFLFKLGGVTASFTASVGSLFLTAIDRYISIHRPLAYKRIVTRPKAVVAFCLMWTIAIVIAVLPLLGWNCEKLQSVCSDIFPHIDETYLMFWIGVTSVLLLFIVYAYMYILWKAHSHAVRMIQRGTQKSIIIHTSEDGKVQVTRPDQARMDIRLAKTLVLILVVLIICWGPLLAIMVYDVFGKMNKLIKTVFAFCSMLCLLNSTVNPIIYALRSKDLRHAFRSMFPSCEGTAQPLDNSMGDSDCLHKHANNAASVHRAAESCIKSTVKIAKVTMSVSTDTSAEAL

[26] = tested on: Mus musculus; assay: Toxicity in Venezuelan equine encephalitis virus TC83 infected C3H/HeN mouse assessed as induction of lethargy at 5 mg/kg/day, ip BID for 4 days; format: organism-based; set-up: route intraperitoneal; settings: in vivo, 96 h
[27] = molecular target: Alpha-1A adrenergic receptor (Rattus norvegicus) (UniProt P43140); assay: Displacement of [3H]prazosin from rat adrenergic alpha1A receptor at 10 uM
Alpha-1A adrenergic receptor (Rattus norvegicus), sequence (P43140 whole entry): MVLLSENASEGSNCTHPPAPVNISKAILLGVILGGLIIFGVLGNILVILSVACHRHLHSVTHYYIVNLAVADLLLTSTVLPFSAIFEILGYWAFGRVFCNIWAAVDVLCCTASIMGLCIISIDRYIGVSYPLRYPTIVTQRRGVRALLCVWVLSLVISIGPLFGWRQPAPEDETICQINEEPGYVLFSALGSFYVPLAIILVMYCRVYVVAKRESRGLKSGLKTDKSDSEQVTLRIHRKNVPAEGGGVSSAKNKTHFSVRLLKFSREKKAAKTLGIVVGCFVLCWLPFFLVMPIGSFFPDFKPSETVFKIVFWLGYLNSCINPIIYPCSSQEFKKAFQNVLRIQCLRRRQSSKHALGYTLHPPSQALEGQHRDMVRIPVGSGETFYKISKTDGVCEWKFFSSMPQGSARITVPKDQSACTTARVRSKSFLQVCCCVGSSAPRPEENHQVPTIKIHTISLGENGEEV

[28] = molecular target: CYP2D6 (Homo sapiens, UniProt P10635); assay: Inhibition of human CYP2D6 at 10 uM; format: ADME
CYP2D6, sequence (P10635 whole entry): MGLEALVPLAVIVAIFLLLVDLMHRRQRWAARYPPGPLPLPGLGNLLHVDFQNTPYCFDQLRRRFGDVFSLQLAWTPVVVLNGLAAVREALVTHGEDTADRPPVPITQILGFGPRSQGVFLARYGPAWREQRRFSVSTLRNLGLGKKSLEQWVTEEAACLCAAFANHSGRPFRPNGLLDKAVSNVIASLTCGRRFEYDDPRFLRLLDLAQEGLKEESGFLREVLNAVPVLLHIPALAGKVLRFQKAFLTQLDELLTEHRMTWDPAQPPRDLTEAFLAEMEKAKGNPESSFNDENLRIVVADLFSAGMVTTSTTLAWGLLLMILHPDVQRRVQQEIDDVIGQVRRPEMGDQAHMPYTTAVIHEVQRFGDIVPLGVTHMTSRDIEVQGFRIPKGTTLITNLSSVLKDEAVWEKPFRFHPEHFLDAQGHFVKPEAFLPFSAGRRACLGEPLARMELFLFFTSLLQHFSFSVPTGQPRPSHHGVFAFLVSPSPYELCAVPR

[29] = molecular target: D(1A) dopamine receptor (Homo sapiens) (UniProt P21728); assay: Displacement of [3H]SCH-23390 from human dopamine D1 receptor at 10 uM
D(1A) dopamine receptor (Homo sapiens), sequence (P21728 whole entry): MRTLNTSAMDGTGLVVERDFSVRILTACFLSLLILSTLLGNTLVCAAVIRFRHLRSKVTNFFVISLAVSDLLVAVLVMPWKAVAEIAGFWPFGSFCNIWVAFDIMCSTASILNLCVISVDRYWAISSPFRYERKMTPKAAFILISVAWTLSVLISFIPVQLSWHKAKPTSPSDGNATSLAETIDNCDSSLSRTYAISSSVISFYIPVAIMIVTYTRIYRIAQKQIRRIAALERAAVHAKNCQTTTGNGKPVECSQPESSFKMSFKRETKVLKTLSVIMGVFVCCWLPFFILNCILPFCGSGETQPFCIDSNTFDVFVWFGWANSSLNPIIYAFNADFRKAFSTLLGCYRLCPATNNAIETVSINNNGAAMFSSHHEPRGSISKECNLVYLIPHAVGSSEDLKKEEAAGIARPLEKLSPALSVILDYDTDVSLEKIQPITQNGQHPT

[30] = molecular target: Cysteinyl leukotriene receptor 1 (Homo sapiens) (UniProt Q9Y271); assay: Displacement of [3H]LTD4 from human CysLT1 receptor at 10 uM
[31] = molecular target: 5-hydroxytryptamine receptor 2B (Homo sapiens) (UniProt P41595); assay: Displacement of [3H]lysergic acid diethylamide from human 5HT2B receptor at 10 uM
5-hydroxytryptamine receptor 2B (Homo sapiens), sequence (P41595 whole entry): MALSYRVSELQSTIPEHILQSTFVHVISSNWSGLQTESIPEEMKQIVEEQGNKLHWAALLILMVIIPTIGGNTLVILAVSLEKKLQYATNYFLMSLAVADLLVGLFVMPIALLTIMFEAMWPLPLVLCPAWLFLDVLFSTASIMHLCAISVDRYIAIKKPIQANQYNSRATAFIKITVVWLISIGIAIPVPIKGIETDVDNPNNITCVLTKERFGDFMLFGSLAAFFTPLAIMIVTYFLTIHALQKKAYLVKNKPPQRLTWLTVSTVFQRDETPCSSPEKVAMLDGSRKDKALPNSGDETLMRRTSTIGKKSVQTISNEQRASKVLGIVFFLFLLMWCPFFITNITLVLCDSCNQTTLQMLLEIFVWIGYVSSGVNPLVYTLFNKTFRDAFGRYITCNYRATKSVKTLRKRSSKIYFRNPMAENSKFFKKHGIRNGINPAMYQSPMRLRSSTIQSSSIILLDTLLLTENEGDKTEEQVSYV

[32] = molecular target: Neuropeptide Y receptor type 2 (Homo sapiens) (UniProt P49146); assay: Displacement of [125I]Peptide YY from human neuropeptide Y Y2 receptor at 10 uM
[33] = tested on: Mus musculus; assay: Toxicity in Venezuelan equine encephalitis virus TC83 infected C3H/HeN mouse assessed as induction of ruffled fur at 40 mg/kg/day, ip BID for 4 days; format: organism-based; set-up: route intraperitoneal; settings: in vivo, 96 h
[34] = tested on: Mus musculus; assay: Toxicity in Venezuelan equine encephalitis virus TC83 infected C3H/HeN mouse assessed as body weight loss at 5 mg/kg/day, ip BID for 4 days; format: organism-based; set-up: route intraperitoneal; settings: in vivo, 96 h
[35] = Drug concentration in C57BL/6 mouse brain at 5 mg/kg, ip administered as single dose measured after 120 mins by LC/MS analysis based RACE assay; format: ADME, organism-based; set-up: dose 5 mg/kg, route intraperitoneal; settings: read-out: Drug uptake
In short: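 Brain tissue taken at the terminal 120 min point after one intraperitoneal dose (1, 5 or 10 mg/kg) in C57BL/6 mice, 3 per group, with a vehicle cohort. Drug level measured by LC/MS, averaging two injections per sample; reported as mean ± standard deviation, μM.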

[36] = molecular target: Androgen receptor (Rattus norvegicus) (UniProt P15207); assay: Displacement of [3H]mibolerone from rat androgen receptor at 10 uM
[37] = Plasma concentration in C57BL/6 mouse at 5 mg/kg, ip administered as single dose measured after 20 mins by LC/MS analysis based RACE assay; format: ADME, organism-based; set-up: dose 5 mg/kg, route intraperitoneal; in short: as §1
[38] = molecular target: CYP2C19 (Homo sapiens, UniProt P33261); assay: Inhibition of human CYP2C19 at 10 uM; format: ADME
CYP2C19, sequence (P33261 whole entry): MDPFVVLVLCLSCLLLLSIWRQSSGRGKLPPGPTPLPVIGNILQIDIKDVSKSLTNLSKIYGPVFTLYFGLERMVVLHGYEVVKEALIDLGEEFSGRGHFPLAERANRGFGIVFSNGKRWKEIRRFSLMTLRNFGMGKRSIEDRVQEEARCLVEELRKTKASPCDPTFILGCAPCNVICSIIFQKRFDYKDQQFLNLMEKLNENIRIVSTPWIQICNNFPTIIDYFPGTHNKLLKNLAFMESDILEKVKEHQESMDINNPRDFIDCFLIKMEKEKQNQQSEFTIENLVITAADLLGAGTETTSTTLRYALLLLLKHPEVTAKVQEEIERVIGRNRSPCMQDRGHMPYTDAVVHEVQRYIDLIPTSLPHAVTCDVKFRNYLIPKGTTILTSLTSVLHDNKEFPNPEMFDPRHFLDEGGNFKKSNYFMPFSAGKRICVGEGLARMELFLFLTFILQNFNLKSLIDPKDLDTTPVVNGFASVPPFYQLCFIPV

CN1CCN(C)/C(=N/c2ccc([N+](=O)[O-])cc2C(=O)Nc2ccccc2)C1
concentration at 2 h [1]: 0.29 µM
inhibition [2]: 8.19%
inhibition [3]: 9.23%
inhibition [4]: 34.9%
inhibition [5]: -5.97%
inhibition [6]: 12.9%
EC50 [7]: 0.02 µM
inhibition [8]: 10.2%
inhibition [9]: 26.7%
inhibition [10]: 22.3%
inhibition [11]: 9.08%
concentration at 20 min [12]: 0.2 µM
EC50 [13]: 0.03 µM
EC50 [14]: 0.17 µM
inhibition [15]: 4.77%
remaining at 8 h [16]: 99%
inhibition [17]: 3.4%
inhibition [18]: -2.6%
PPB [19]: 85%
inhibition [20]: 22.7%
inhibition [21]: 10%
inhibition [22]: 9.71%
inhibition [23]: 2.12%
inhibition [24]: Active
inhibition [25]: -2.06%
Activity [26]: Non-toxic
inhibition [27]: 4.41%
inhibition at 10 µM [28]: 28%
inhibition [29]: 2.65%
inhibition [30]: 10.9%
inhibition [31]: 10%
inhibition [32]: -6.1%
Activity [33]: Non-toxic
Activity [34]: Non-toxic
concentration at 2 h [35]: 0.21 µM
inhibition [36]: 1.1%
concentration at 20 min [37]: 1.45 µM
inhibition at 10 µM [38]: 17%
